Laboratory results reported in ChEMBL document CHEMBL5705899 (Biochem J, 2014).
The source made the active and inactive calls. No cut-off for these calls is given here.

Experiments:
[1] = biological target: Tyrosine-protein kinase JAK2 (Homo sapiens) (UniProt O60674); test: Inhibition of JAK2 (unknown origin) assessed as remaining activity at 1 uM relative to control
Method in brief: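 Dundee panel of 140 protein kinases, tested at a single 1 μM concentration. Each assay was run in triplicate. Remaining activity is expressed relative to a control reaction without inhibitor, as mean ± S.D. Conditions for each kinase were those of the screening centre.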

[2] = biological target: Mitogen-activated protein kinase 8 (Homo sapiens) (UniProt P45983); test: Inhibition of human JNK1 at 1 uM using ATF2 as substrate in presence of 33P-ATP by ProQinase assay
[3] = biological target: Phosphatidylinositol 4-kinase beta (Homo sapiens, UniProt Q9UBF8); test: Inhibition of recombinant human N-terminal His6-tagged PIK4Cbeta (1 to 801 residues) expressed in baculovirus expression system at 1 uM using […] as substrate incubated for 45 mins by ADP-Glo assay
[4] = biological target: Protein-tyrosine kinase 6 (Homo sapiens) (UniProt Q13882); test: Inhibition of recombinant human N-terminal His6-tagged BRK (1 to 451 residues) expressed in baculovirus infected Sf21 cells assessed as remaining activity at 1 uM using Poly (Glu,Tyr) as substrate incubated for 30 mins in presence of [gamma-33P]ATP by filter binding method relative to control
[5] = biological target: Serine/threonine-protein kinase pim-1 (Homo sapiens) (UniProt P11309); test: Inhibition of recombinant human N-terminal His6-tagged PIM1 (2 to 313 residues) expressed in baculovirus infected Sf21 cells assessed as remaining activity at 1 uM using RSRHSSYPAGT as substrate incubated for 30 mins in presence of [gamma-33P]ATP by filter binding method relative to control
[6] = biological target: Vascular endothelial growth factor receptor 2 (Homo sapiens) (UniProt P35968); test: Inhibition of human VEGFR2 at 1 uM using polyEY as substrate in presence of 33P-ATP by ProQinase assay
TAK1/TAB1 (Homo sapiens) = TAK1/TAB1 (Homo sapiens) (UniProt Q15750+O43318); test: Inhibition of human MAP3K7/MAP3K7IP1 at 1 uM using RB-S6P as substrate in presence of 33P-ATP by ProQinase assay; assay type: protein-complex assay
[7] = biological target: Protein kinase C zeta type (Homo sapiens) (UniProt Q05513); test: Inhibition of human PKCzeta at 1 uM using 3xChocktide-PKC as substrate in presence of 33P-ATP by ProQinase assay
[8] = biological target: Rho-associated protein kinase 1 (Homo sapiens) (UniProt Q13464); test: Inhibition of human ROCK1 at 1 uM using 3xChocktide-PKC as substrate in presence of 33P-ATP by ProQinase assay
[9] = biological target: Serine/threonine-protein kinase tousled-like 1 (Homo sapiens) (UniProt Q9UKI8); test: Inhibition of human TLK1 at 1 uM using RB-CTF as substrate in presence of 33P-ATP by ProQinase assay
[10] = biological target: CDK1/Cyclin E (Homo sapiens) (UniProt P06493+P24864); test: Inhibition of human CDK1/Cyclin E1at 1 uM using RBER-CHKtide as substrate in presence of 33P-ATP by ProQinase assay; assay type: protein-complex assay
[11] = biological target: Calcium/calmodulin-dependent protein kinase kinase 2 (Homo sapiens) (UniProt Q96RR4); test: Inhibition of human CAMKK2 at 1 uM using RBER-GSK3 as substrate in presence of 33P-ATP by ProQinase assay
[12] = biological target: Ribosomal protein S6 kinase beta-2 (Homo sapiens) (UniProt Q9UBS0); test: Inhibition of human S6K-beta at 1 uM using RBER-CHKtide as substrate in presence of 33P-ATP by ProQinase assay
[13] = biological target: Serine/threonine-protein kinase PAK 5 (Homo sapiens) (UniProt Q9P286); test: Inhibition of human PAK7 at 1 uM using bio-4xCHKT as substrate in presence of 33P-ATP by ProQinase assay
[14] = biological target: Insulin receptor-related protein (Homo sapiens) (UniProt P14616); test: Inhibition of human INSRR at 1 uM using poly(Ala,Glu,Lys,Tyr) as substrate in presence of 33P-ATP by ProQinase assay
[15] = biological target: Misshapen-like kinase 1 (Homo sapiens) (UniProt Q8N4C8); test: Inhibition of human MINK1 at 1 uM using RBER-CHKtide as substrate in presence of 33P-ATP by ProQinase assay
[16] = biological target: Diacylglycerol kinase kappa (Homo sapiens) (UniProt Q5KSL6); test: Inhibition of DGKkappa (unknown origin) at 1 uM
[17] = biological target: Dual specificity protein kinase CLK4 (Homo sapiens) (UniProt Q9HAZ1); test: Inhibition of human CLK4 at 1 uM using MBP as substrate in presence of 33P-ATP by ProQinase assay
[18] = biological target: Casein kinase I isoform delta (Homo sapiens) (UniProt P48730); test: Inhibition of recombinant human N-terminal GST-tagged CK1delta (1 to 415 residues) expressed in Escherichia coli assessed as remaining activity at 1 uM using RRKDLHDDEEDEAMSITA as substrate incubated for 30 mins in presence of [gamma-33P]ATP by filter binding method relative to control
[19] = biological target: Serine/threonine-protein kinase PLK2 (Homo sapiens) (UniProt Q9NYY3); test: Inhibition of human SNK at 1 uM using RBER-GSK3 as substrate in presence of 33P-ATP by ProQinase assay
[20] = biological target: PI3-kinase p110-alpha/p85-alpha (Homo sapiens, UniProt P42336); test: Inhibition of human PIK3CA/PIK3R1 using PIP2/PS as substrate by ADP-Glo assay; assay type: protein-complex assay
[21] = biological target: Phosphatidylinositol 4,5-bisphosphate 3-kinase catalytic subunit beta isoform (Homo sapiens, UniProt P42338); test: Inhibition of PI3Kbeta (unknown origin) using PtdIns(4,5)P2 as substrate preincubated for 20 mins followed by substrate addition and measured after 80 mins by Kinase-Glo assay
[22] = biological target: MAP kinase-activated protein kinase 3 (Homo sapiens) (UniProt Q16644); test: Inhibition of recombinant human N-terminal GST-tagged MAPKAPK3 (2 to 382 residues) expressed in Escherichia coli assessed as remaining activity at 1 uM using KKLNRTLSVA as substrate incubated for 30 mins in presence of [gamma-33P]ATP by filter binding method relative to control
[23] = biological target: Activin receptor type-1 (Homo sapiens) (UniProt Q04771); test: Inhibition of human ACVR1 at 1 uM using RBER-GSK3 as substrate in presence of 33P-ATP by ProQinase assay
[24] = biological target: Diacylglycerol kinase beta (Homo sapiens) (UniProt Q9Y6T7); test: Inhibition of DGKbeta (unknown origin) at 1 uM
[25] = biological target: Ribosomal protein S6 kinase alpha-3 (Homo sapiens) (UniProt P51812); test: Inhibition of recombinant human N-terminal His6-tagged RSK2 (2 to 740 residues) expressed in baculovirus infected Sf21 cells assessed as remaining activity at 1 uM using KKLNRTLSVA as substrate incubated for 30 mins in presence of [gamma-33P]ATP by filter binding method relative to control

CC(C)(O)CNc1ncc(-c2ccnc(Nc3ccnc(Cl)c3)n2)c(CC2CC2)n1
Activity [1]: 93% | inhibition [2]: inactive | inhibition [3]: inactive | Activity [4]: 103% | Activity [5]: 108% | inhibition [6]: inactive | inhibition (TAK1/TAB1 (Homo sapiens)): inactive | inhibition [7]: inactive | inhibition [8]: inactive | inhibition [9]: inactive | inhibition [10]: inactive | inhibition [11]: inactive | inhibition [12]: inactive | inhibition [13]: inactive | inhibition [14]: inactive | inhibition [15]: inactive | inhibition [16]: inactive | inhibition [17]: inactive | Activity [18]: 105% | inhibition [19]: inactive | IC50 [20]: > 10 µM | IC50 [21]: 21.4 µM | Activity [22]: 115% | inhibition [23]: inactive | inhibition [24]: inactive | Activity [25]: 103%
